A selection: hits, their analogues and other compounds. The true share with any hit is near 10%.
WT yeast gro inh: growth inhibition of WT yeast, mitochondrial fusion screen; mitochondrial fusion phenotypic screen, WT strain; inhibition, % at 10 µM; actives 2.1% (n = 190,000); AID 1362; in the data active means inhibition above about 58%; tested in S. cerevisiae
PMI act hi M6P: increases human PMI activity with near-saturating mannose 6-phosphate; P34949; coupled PMI enzyme assay, resazurin fluorescence, 20 min; active compounds read high; 1 = untreated enzyme, 0 = substrate-free blank; activation factor at 20 µM; actives 0.34% (n = 190,000); AID 1216;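 active means activation factor of 2 or more at 20 µM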
Target sequence (P34949 whole entry, looked up): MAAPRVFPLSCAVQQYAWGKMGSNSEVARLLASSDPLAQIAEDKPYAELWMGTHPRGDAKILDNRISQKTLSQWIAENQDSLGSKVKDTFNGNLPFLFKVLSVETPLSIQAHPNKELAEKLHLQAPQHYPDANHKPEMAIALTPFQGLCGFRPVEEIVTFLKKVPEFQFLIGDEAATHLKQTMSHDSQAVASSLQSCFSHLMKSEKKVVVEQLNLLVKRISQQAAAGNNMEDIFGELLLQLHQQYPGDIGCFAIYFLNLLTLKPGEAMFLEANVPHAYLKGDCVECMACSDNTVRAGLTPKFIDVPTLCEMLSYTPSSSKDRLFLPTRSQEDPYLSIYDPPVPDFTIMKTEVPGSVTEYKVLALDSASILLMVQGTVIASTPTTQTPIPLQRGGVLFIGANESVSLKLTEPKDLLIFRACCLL
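Test system: human phosphomannose isomerase with PGI, G6PDH, diaphorase coupling enzymes; amount: 15 ng/mL PMI; incubation: enzyme reaction with compound 20 min at room temperature; technique: resorufin fluorescence (Ex 544/Em 590 nm) from resazurin via diaphorase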
PMI act: activators of human phosphomannose isomerase; AID 1214; P34949; purified human PMI, coupled resazurin fluorescence, 20 min; active compounds read high; 1 = vehicle control, 0 substrate-free wells; actives 0.005% (n = 190,000); activation factor at 20 µM;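 active means activation factor of 2 or more at 20 µM, relative to plate controls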
Diaphorase act: counter-screen for diaphorase-based assays: diaphorase activators and chemical reducers. Diaphorase/resazurin coupled assay, resorufin fluorescence, 16 min; active compounds read high; 1 = vehicle wells, 0 = NADH-free wells. activation factor at 20 µM. actives 0.005% (n = 190,000). AID 1229;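 active means diaphorase activity raised at least twofold by the compound at 20 µM; inactive means activation factor below 2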
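Material: purified diaphorase enzyme from Clostridium kluyveri; Also added: 0.114 mM NADH and 0.1 mM resazurin, final amounts; Doses: single compound dose of 20 µM, 1% DMSO final; Times: 16 min enzyme reaction, ambient temperature; Detection: resorufin fluorescence, excitation 544 nm, emission 590 nm; Measure: increased resorufin signal from activators or reducing compounds.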
Lmaj promast: Leishmania major promastigote growth inhibition; AID 1063; actives 9% (n = 200,000); Leishmania major promastigotes, resazurin fluorescence viability; inhibition, % at 10 µM; in the data active means inhibition above about 50%;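 further: promastigotes grown with compound for 44 hours at 28 °C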
A number is an active result; . = inactive; / = not tested or not shown.

SMILES | WT yeast gro inh | PMI act hi M6P | PMI act | Diaphorase act | Lmaj promast
CCOc1c(Br)cc(CNC2CCCCCCC2)cc1OC | . | . | . | . | 60
O=C(CSc1nc2ccccc2s1)Nc1ccc(Cl)c(C(=O)O)c1 | . | 2.3 | . | . | .
COc1ccc(C(CNC(=O)c2oc3ccc(Br)cc3c2C)N2CCCCC2)cc1 (centres undefined) | . | . | . | . | 60.5
O=C(N/N=C/c1cc([N+](=O)[O-])ccc1O)C12CC3CC(CC(C3)C1)C2 | . | . | . | . | 97
CS(=O)(=O)c1ccc(C(=O)NC2CCCc3ccccc32)cc1 (centres undefined) | . | . | . | . | .
N#CCCn1cc(C(=O)N2CCCCC2)c(-c2cccc([N+](=O)[O-])c2)n1 | . | . | . | . | .
N#CC(C#N)=C1C=CC=CN1/C(=C\c1ccco1)C(=O)c1ccccc1 | . | . | . | . | .
C=CCc1ccc(OCCCCN2CC(C)OC(C)C2)c(OC)c1 (centres undefined) | . | . | . | . | 98
COCc1cc(S(=O)c2ccc(Cl)cc2)nc(C)n1 (centres undefined) | . | . | . | . | 99
COc1ccc(S(=O)(=O)N(C)C)cc1NC(=O)COC(=O)CC1CCCC1 | . | . | . | . | .
O=C(O)c1cccc(-c2ccc(/C=N/NC(=O)c3cccnc3)o2)c1 | . | . | . | . | .
CNC(=S)N(Cc1cccs1)Cc1cc2cc(OC)ccc2[nH]c1=O | . | . | . | . | .
Cc1cccc(C)c1N1CCN(C(=O)N2CCCCC2)CC1 | . | 2 | . | . | .
Cc1ccc(C)c2[nH]c(=O)c(CN(Cc3cccs3)C(=S)NCc3ccco3)cc12 | . | . | . | . | 70
COc1cc(-c2cc(C(=O)Nc3c(Cl)cc(Cl)cc3Cl)c3ccccc3n2)cc(OC)c1OC | . | . | . | . | 81
COc1ccccc1NS(=O)(=O)c1cc(NC(=O)Nc2cccc(C)c2)ccc1N1CCCCC1 | . | . | . | . | .
Cc1cc(C)c2[nH]c(=O)c(CN(Cc3cccnc3)C(=S)NCCCN(C)C)cc2c1 | . | . | . | . | .
Cc1cccc(-c2cc(C(=O)NCc3ccccn3)c3ccccc3n2)c1 | . | . | . | . | .
CCO[C@H]1OC(C(=O)N2CCOCC2)=C[C@@H](c2coc3ccccc3c2=O)[C@@H]1CCCO | . | . | . | . | .
CC(=O)c1ccc(OCCCN2CCCCC2)cc1 | . | . | . | . | 88
Cc1nc(N2CCN(Cc3ccc4c(c3)OCO4)CC2)c2cc(-c3ccccc3)sc2n1 | 70 | . | . | . | .
COc1ccc(C(=O)Oc2c(CN3CCOCC3)cc(Cl)c3cccnc23)cc1 | . | . | . | . | 97
COCCN(Cc1cc2cc(C)ccc2nc1Cl)C(=O)Nc1ccccc1OC | . | / | / | / | .
O=C(Nc1nnc(COc2ccc(Cl)cc2)s1)c1ccc([N+](=O)[O-])cc1 | . | . | . | . | .
CCn1nc(C)c(CN2CCCC(CO)(Cc3cccc(Cl)c3)C2)c1C (centres undefined) | . | . | . | . | 53
SMILES | WT yeast gro inh | PMI act hi M6P | PMI act | Diaphorase act | Lmaj promast
COc1ccc(NC(=O)c2ccc(-c3ccccc3)cc2)cc1NS(=O)(=O)c1ccc(F)cc1 | . | . | . | . | 91
Cc1cc(C)nc(NC(=NCCc2c[nH]c3ccccc23)NC(=O)Nc2cccc([N+](=O)[O-])c2)n1 | . | . | . | . | .
COc1ccc(NC(=O)/C(=C/c2ccc3c(c2)OCO3)NC(C)=O)cc1 | . | . | . | . | 71
O=C(Nc1ccccc1)C1=C[C@@H](c2ccccc2)C[C@@H](OCc2ccc(CO)cc2)O1 | . | . | . | . | .
COc1cccc(-c2csc(N3CCN(C(=S)Nc4ccccc4Cl)CC3)n2)c1 | . | . | . | . | 100
COc1ccc(-c2csc(NC(=O)CSc3nc(SC)ns3)n2)cc1 | . | . | . | . | 52
Cc1ccsc1C(=O)N1CCCC(C(=O)c2cc(F)ccc2F)C1 (centres undefined) | . | . | . | . | .
CC1=C(C#N)C(c2ccc(O)cc2)C2=C(CCCC2=O)N1 (centres undefined) | . | . | . | . | .
O=C(Cc1ncc(C(F)(F)F)cc1Cl)NCCc1ccccn1 | . | . | . | . | .
COc1cc(NC(=O)CSc2nnc(NC(C)C)s2)cc(OC)c1OC | . | . | . | . | .
CCOc1ccc(CCNC(=O)COC(=O)c2ccco2)cc1OCC | . | . | . | . | 55.9
Cc1ccc(S(=O)(=O)NCC2CCC(C(=O)NCc3cccnc3)CC2)cc1 (centres undefined) | . | . | . | . | .
O=C(CN1C(=O)NC2(CCCCC2)C1=O)NCc1ccc2c(c1)OCO2 | . | . | . | . | .
O=C(CSc1nc2ccccc2c(=O)n1NC(=O)Cc1ccccc1)NCc1ccccc1Cl | . | . | . | . | .
Cc1oc(-c2cccs2)nc1CN1CCC(CO)(CCOc2ccccc2)CC1 | . | . | . | . | 73
COc1ccc(CCNC(=S)N2CCC(Cc3ccccc3)CC2)cc1OC | . | . | . | . | .
O=C(N/N=C/c1ccc(Cl)cc1)c1sccc1OCc1ccc(F)cc1 | . | . | . | . | 85
CCn1c(NCc2cc(Br)ccc2NS(=O)(=O)c2ccc(C)cc2)nc2ccccc21 | . | . | . | . | 100
CC(C)CC(=O)Nc1cccc(NC(=O)c2ccccc2Cl)c1 | . | . | . | . | 59
Clc1ccccc1OCCN1CCCCC1 | . | . | . | . | 88
O=C(CCc1ccccc1)N/N=C/c1cc(Br)ccc1O | . | . | . | . | 98.2
CCCCN(C)C(=S)Nc1ccsc1C(=O)OC | . | . | . | . | .
Cc1ccc(NNC(=O)C(=O)N2CCCCC2)cc1 | 64.4 | . | . | . | 65.7
COc1ccc(C(=O)Nc2ccc(S(=O)(=O)Nc3onc(C)c3C)cc2)c(OC)c1 | . | . | . | . | .
CC1(C)CC(=O)C(C(C2=C(O)CC(C)(C)CC2=O)c2ccc(Br)s2)C(=O)C1 (centres undefined) | . | . | . | . | .
COc1cc(/C=N/Nc2nc3ccccc3[nH]2)ccc1O | . | . | . | . | 80
COc1cccc(C(=O)Oc2c(Br)cc(Br)cc2/C=N/NC(=O)c2cc(C)[nH]n2)c1 | . | . | . | . | 78
